Test [1] has as its system SGC-7901. Put plainly: Anticancer activity against human SGC7901 cells after 72 hrs by MTT assay. Format: functional, cell-based. The conditions noted are these: SGC-7901, 72 h. On the technique in general: Tetrazolium assays rely on reduction of a dye to a coloured formazan, in cell work by metabolically active cells.
Test [2] relates to SGC-7901. Put plainly: Induction of morphological changes in human SGC7901 cells assessed as induction of cell break at 1 and 10 uM after 24 to 72 hrs by inverted microscopic analysis. Type of test: functional, cell-based. The essentials:
(§1)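 SGC7901 cells were seeded and allowed 24 h to settle, then exposed to 0.1% (v/v) DMSO vehicle, to test agent at 1 or 10 μM, or to epirubicin at 1 or 10 μM. Exposure lasted 24, 48 and 72 h. Morphology (shrinkage, size, apoptotic bodies, breakdown) was then observed microscopically.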

Test [3] relates to SGC-7901. Put plainly: Anticancer activity against human SGC7901 cells at 1 to 10 uM after 72 hrs by MTT assay. Format: functional, cell-based. The essentials:
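Growth inhibition of SGC7901 gastric cancer cells tested at single concentrations of 10 and 1 μM for 72 h, read out by MTT assay. Epirubicin served as the positive control at the same concentrations.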

Test [4] concerns SGC-7901. Put plainly: Induction of morphological changes in human SGC7901 cells at 1 uM after 24 hrs by inverted microscopic analysis. Type of test: functional, cell-based. The method in brief: as §1
Test [5] concerns SGC-7901. Put plainly: Induction of morphological changes in human SGC7901 cells assessed as induction of cell shrinking at 10 uM after 48 to 72 hrs by inverted microscopic analysis. Type of test: functional, cell-based. The essentials: as §1
Test [6] deals with SGC-7901. Put plainly: Antiproliferative activity against human SGC7901 cells assessed as formation of apoptotic bodies at 10 uM after 48 to 72 hrs by inverted microscopic analysis. Format: functional, cell-based. The essentials: as §1
For test [7], the target named is Mitogen-activated protein kinase; ERK1/ERK2 (Homo sapiens) (UniProt P27361+P28482). As to the kind of experiment: Inhibition of EGF-induced ERK1/2 phosphorylation in human SGC7901 cells incubated for 30 mins post 10 min EGF stimulation by Western blot analysis. Format: cell-based. The method in brief:
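SGC7901 cells were grown in RPMI 1640 with 10% serum to 80% confluency and stimulated with 40 ng/ml EGF for 10 min. They were then treated for 30 min with 0.1% (v/v) DMSO or test agent at 1, 10, 20 or 40 μM. Lysates were run on SDS-PAGE and blotted for phospho-ERK1/2, with actin as loading control, ECL detection and densitometry. Three independent experiments were run.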
(In general: Immunoblotting shows a protein as a band on a membrane.)

The subject of test [8] is SGC-7901. As to the kind of experiment: Induction of morphological changes in human SGC7901 cells assessed as reduction in cell size at 10 uM after 48 to 72 hrs by inverted microscopic analysis. Format: functional, cell-based. The essentials: as §1

Active and inactive are the calls of the source. The calls are words filed in the database; no cut-off is given here.

Mitogen-activated protein kinase; ERK1/ERK2 (Homo sapiens), sequence (P27361 whole entry, looked up): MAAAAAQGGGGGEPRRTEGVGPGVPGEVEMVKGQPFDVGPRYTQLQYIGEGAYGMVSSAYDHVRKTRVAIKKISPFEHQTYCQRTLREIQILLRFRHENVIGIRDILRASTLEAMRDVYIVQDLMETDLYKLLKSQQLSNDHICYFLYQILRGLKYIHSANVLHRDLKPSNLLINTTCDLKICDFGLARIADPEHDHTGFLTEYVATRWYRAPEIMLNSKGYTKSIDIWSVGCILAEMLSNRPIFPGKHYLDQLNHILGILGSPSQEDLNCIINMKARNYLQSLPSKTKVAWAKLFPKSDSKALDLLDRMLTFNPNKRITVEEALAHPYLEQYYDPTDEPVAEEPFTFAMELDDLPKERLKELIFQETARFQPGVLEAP
Mitogen-activated protein kinase; ERK1/ERK2 (Homo sapiens), sequence (P28482 whole entry, looked up): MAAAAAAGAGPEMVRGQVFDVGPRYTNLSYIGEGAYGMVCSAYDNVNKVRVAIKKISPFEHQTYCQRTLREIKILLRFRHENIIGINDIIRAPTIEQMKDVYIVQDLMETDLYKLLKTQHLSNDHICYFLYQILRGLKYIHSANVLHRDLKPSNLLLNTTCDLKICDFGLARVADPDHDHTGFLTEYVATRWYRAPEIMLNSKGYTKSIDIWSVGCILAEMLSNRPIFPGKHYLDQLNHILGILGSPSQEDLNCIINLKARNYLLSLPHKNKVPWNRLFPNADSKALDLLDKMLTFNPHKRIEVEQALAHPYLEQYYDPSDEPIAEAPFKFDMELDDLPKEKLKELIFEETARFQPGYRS

For the molecule `COc1cc2c(Nc3ccc(F)c(Cl)c3)ncnc2c(OC)c1OC`, in the test with SGC-7901 [1], half-maximal inhibition (IC50) required 5.42 µM.

With `C#Cc1cccc(Nc2ncnc3c(OC)c(OC)c(OC)cc23)c1`, it took 5.82 µM to reach half-maximal inhibition with SGC-7901 [1] (IC50). Regarding `COc1cc2c(Nc3ccc(Br)c(F)c3)ncnc2c(OC)c1OC`, in the test with SGC-7901 [1], the IC50 is > 30 µM. As for `COc1cc2c(Nc3ccc(Br)c(Cl)c3F)ncnc2c(OC)c1OC`, 15 µM corresponded to half-maximal inhibition in the test on SGC-7901 [1] (IC50). Consider `COc1cc2c(Nc3ccc(C(F)(F)F)cc3)ncnc2c(OC)c1OC`, for which the concentration for half-maximal inhibition (IC50) in the test with SGC-7901 [1] is > 30 µM. Consider `COc1cccc2c1C(=O)c1c(O)c3c(c(O)c1C2=O)C[C@@](O)(C(=O)CO)C[C@@H]3O[C@H]1C[C@H](N)[C@@H](O)[C@H](C)O1` [EPIRUBICIN], for which the midpoint of inhibition in the test on SGC-7901 [1], the IC50, lay at 5.16 µM. Besides, the result in the test on SGC-7901 [2] was Active.

`COc1cc2c(Nc3cccc(I)c3)ncnc2c(OC)c1OC` came in with an IC50 in the test with SGC-7901 [1] of 8.64 µM. Still for that read-out and setting: the result for `COc1cc2c(Nc3cccc(F)c3F)ncnc2c(OC)c1OC` reads > 30 µM. Take `COc1cc2c(Nc3ccc(B(O)O)cc3)ncnc2c(OC)c1OC`: the 50% inhibitory concentration (IC50) in the test on SGC-7901 [1] came to 0.434 µM. Moreover, the result with SGC-7901 [3], in the test with SGC-7901 [5], in the test on SGC-7901 [6] and with SGC-7901 [8] was Active. In addition, the outcome in the test on SGC-7901 [4] was inactive. In test [7], the inhibition result is “Dose-dependent effect”. Consider `COc1cc2c(Nc3cccc(Cl)c3F)ncnc2c(OC)c1OC`, for which the IC50 in the test on SGC-7901 [1] was > 30 µM.

As to `COc1cc2c(Nc3cccc(Br)c3F)ncnc2c(OC)c1OC`, the concentration for half-maximal inhibition (IC50) with SGC-7901 [1] is > 30 µM. Consider `COc1cc2c(Nc3ccc(F)c(Cl)c3F)ncnc2c(OC)c1OC`, for which the half-maximal inhibitory concentration (IC50) with SGC-7901 [1] is > 30 µM.

Molecule `COc1cc2c(Nc3cc(C(F)(F)F)ccc3F)ncnc2c(OC)c1OC` came in with a half-inhibitory concentration (IC50) in the test with SGC-7901 [1] of 10.3 µM. `COc1cc2c(Nc3cccc(C(F)(F)F)c3)ncnc2c(OC)c1OC`: the IC50 with SGC-7901 [1] was > 30 µM.

On to `COc1cc2c(Nc3cc(Br)ccc3F)ncnc2c(OC)c1OC`, for which, in the test with SGC-7901 [1], it took 18.4 µM to reach half-maximal inhibition (IC50).

A word on the IC50: it is the point on the concentration scale where inhibition reaches its midpoint.

Source of the values: ChEMBL document CHEMBL4118271, “Synthesis and antitumor activity of novel 6,7,8-trimethoxy N-aryl-substituted-4-aminoquinazoline derivatives” (Bioorg Med Chem Lett, 2018).
